Results from ChEMBL document CHEMBL1126238, “Chemical and enzyme-mediated oxidation of the serotonergic neurotoxin 5,7-dihydroxytryptamine: mechanistic insights” (J Med Chem, 1992).

What was measured:
Type in all cases: ADME
[1] = Effect of transition metal ion [Fe2+] (10 uM) on the initial rate of oxygen consumption during the autooxidation
Procedure, shortened: (§1)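 5,7-Dihydroxytryptamine (1.0 mM) in 3.0 mL air-saturated pH 7.4 phosphate buffer (ionic strength 0.1), 37 °C, with metal ion and/or chelator (DTPA or EDTA) added; Cu2+ supplied as CuSO4. The initial O2 consumption rate (nmol O2/min) was read with a Clark-type oxygen electrode. Values are mean (n ≥ 2) ± SD.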

[2] = Effect of transition metal ion and complexing agent [Fe3+] (100 uM) +DTPA (10 uM) on the initial rate of oxygen consumption during the autooxidation; procedure, shortened: as §1
[3] = Influence of peroxidase enzyme (15 units/mL) on the initial rate of oxygen consumption at a pH of 7.4.; conditions: pH 7.4
Procedure, shortened: (§2)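 Substrate 5,7-dihydroxytryptamine, 1.0 mM, in 3.0 mL air-saturated pH 7.4 phosphate buffer (ionic strength 0.1). Peroxidase was added at the listed units/mL, either with 1.0 mM H2O2 or with no H2O2. The initial O2 consumption rate was measured with a Clark-type oxygen electrode.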

[4] = Influence of Catalase (100 ug/mL) on the transition metal Mn2+ (100 uM) ion mediated autoxidation.
Procedure, shortened: (§3)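 5,7-Dihydroxytryptamine (1.0 mM, 3.0 mL) in pH 7.4 phosphate buffer (ionic strength 0.1) at 37 °C. Runs contained 10 μM Cu2+ (as CuSO4) or 100 μM Fe2+, Fe3+ or Mn2+, alone or with catalase (100 μg/mL) or SOD (333 units/mL). The initial O2 uptake rate was measured by Clark-type oxygen electrode. Values are mean (n ≥ 2) ± SD.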

[5] = Influence of superoxide dismutase SOD (333 units/mL) on the transition metal [Fe2+] (100 uM) ion mediated autoxidation.; procedure, shortened: as §3
[6] = Effect of complexing agent EDTA (1 uM) on the initial rate of oxygen consumption during the autooxidation; procedure, shortened: as §1
[7] = Effect of transition metal ion Cu2+ (40 uM) on the initial rate of oxygen consumption during the autooxidation; procedure, shortened: as §1
[8] = Effect of transition metal ion [Fe3+] (50 uM) on the initial rate of oxygen consumption during the autooxidation; procedure, shortened: as §1
[9] = Effect of transition metal ion Mn2+ (50 uM) on the initial rate of oxygen consumption during the autooxidation; procedure, shortened: as §1
[10] = Initial rate of oxygen consumption during the autooxidation of the compound.; procedure, shortened: as §1
[11] = Effect of complexing agent DTPA (0.5 uM) on the initial rate of oxygen consumption during the autooxidation; procedure, shortened: as §1
[12] = Influence of ceruplasmin enzyme (42.0 units/mL) on the initial rate of oxygen consumption at a pH of 7.4.; conditions: pH 7.4
Procedure, shortened: (§4)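 5,7-Dihydroxytryptamine (1.0 mM) in 3.0 mL air-saturated phosphate buffer (ionic strength 0.1) at the stated pH, with bovine ceruloplasmin or mushroom tyrosinase at the listed units/mL. Initial O2 consumption (nmol O2/min) was recorded with a Clark-type oxygen electrode.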

[13] = Influence of ceruplasmin enzyme (10.5 units/mL) on the initial rate of oxygen consumption at a pH of 6.4.; conditions: pH 6.4; procedure, shortened: as §4
[14] = Effect of transition metal ion and complexing agent Mn2+ (100 uM) +EDTA (10 uM) on the initial rate of oxygen consumption during the autooxidation; procedure, shortened: as §1
[15] = Influence of tyrosinase enzyme (36 units/mL) on the initial rate of oxygen consumption at a pH of 7.4.; conditions: pH 7.4; procedure, shortened: as §4
[16] = Effect of transition metal ion and complexing agent Cu2+ (10 uM) +DTPA (1 uM) on the initial rate of oxygen consumption during the autooxidation; procedure, shortened: as §1
[17] = Influence of Catalase (100 ug/mL) on the transition metal Cu2+ (10 uM) ion mediated autoxidation.; procedure, shortened: as §3
[18] = Effect of transition metal ion Cu2+ (10 uM) on the initial rate of oxygen consumption during the autooxidation; procedure, shortened: as §1
[19] = Effect of transition metal ion [Fe2+] (50 uM) on the initial rate of oxygen consumption during the autooxidation; procedure, shortened: as §1
[20] = Effect of transition metal ion [Fe3+] (100 uM) on the initial rate of oxygen consumption during the autooxidation; procedure, shortened: as §1
[21] = Effect of transition metal ion and complexing agent [Fe3+] (100 uM) +EDTA (10 uM) on the initial rate of oxygen consumption during the autooxidation; procedure, shortened: as §1
[22] = Effect of complexing agent DTPA (1 uM) on the initial rate of oxygen consumption during the autooxidation; procedure, shortened: as §1
[23] = Influence of ceruplasmin enzyme (21.0 units/mL) on the initial rate of oxygen consumption at a pH of 7.4.; conditions: pH 7.4; procedure, shortened: as §4
[24] = Effect of transition metal ion and complexing agent Mn2+ (100 uM) +DTPA (10 uM) on the initial rate of oxygen consumption during the autooxidation; procedure, shortened: as §1
[25] = Influence of peroxidase enzyme (5 units/mL) on the initial rate of oxygen consumption at a pH of 7.4.; conditions: pH 7.4; procedure, shortened: as §2
[26] = Effect of transition metal ion and complexing agent [Fe2+] (100 uM) +DTPA (10 uM) on the initial rate of oxygen consumption during the autooxidation; procedure, shortened: as §1
[27] = Influence of tyrosinase enzyme (18 units/mL) on the initial rate of oxygen consumption at a pH of 7.4.; conditions: pH 7.4; procedure, shortened: as §4
[28] = Influence of superoxide dismutase SOD (333 units/mL) on the transition metal Mn2+ (100 uM) ion mediated autoxidation.; procedure, shortened: as §3
[29] = Effect of transition metal ion Cu2+ (20 uM) on the initial rate of oxygen consumption during the autooxidation; procedure, shortened: as §1
[30] = Influence of Catalase (100 ug/mL) on the transition metal [Fe3+] (100 uM) ion mediated autoxidation.; procedure, shortened: as §3
[31] = Effect of transition metal ion Mn2+ (100 uM) on the initial rate of oxygen consumption during the autooxidation; procedure, shortened: as §1
[32] = Effect of transition metal ion and complexing agent Cu2+ (10 uM) +EDTA (1 uM) on the initial rate of oxygen consumption during the autooxidation; procedure, shortened: as §1
[33] = Influence of tyrosinase enzyme (9 units/mL) on the initial rate of oxygen consumption at a pH of 7.4.; conditions: pH 7.4; procedure, shortened: as §4
[34] = Effect of transition metal ion [Fe3+] (200 uM) on the initial rate of oxygen consumption during the autooxidation; procedure, shortened: as §1
[35] = Effect of transition metal ion and complexing agent [Fe2+] (100 uM) +EDTA (10 uM) on the initial rate of oxygen consumption during the autooxidation; procedure, shortened: as §1
[36] = Effect of transition metal ion [Fe2+] (100 uM) on the initial rate of oxygen consumption during the autooxidation; procedure, shortened: as §1
[37] = Influence of superoxide dismutase SOD (333 units/mL) on the transition metal [Fe3+] (100 uM) ion mediated autoxidation.; procedure, shortened: as §3
[38] = Influence of superoxide dismutase SOD (333 units/mL) on the transition metal Cu2+ (10 uM) ion mediated autoxidation.; procedure, shortened: as §3
[39] = Effect of transition metal ion Cu2+ (1 uM) on the initial rate of oxygen consumption during the autooxidation; procedure, shortened: as §1
[40] = Influence of ceruplasmin enzyme (10.5 units/mL) on the initial rate of oxygen consumption at a pH of 7.4.; conditions: pH 7.4; procedure, shortened: as §4
[41] = Influence of peroxidase enzyme (10 units/mL) on the initial rate of oxygen consumption at a pH of 7.4.; conditions: pH 7.4; procedure, shortened: as §2
[42] = Effect of transition metal ion [Fe3+] (10 uM) on the initial rate of oxygen consumption during the autooxidation; procedure, shortened: as §1
[43] = Effect of complexing agent DTPA (10 uM) on the initial rate of oxygen consumption during the autooxidation; procedure, shortened: as §1
[44] = Influence of Catalase (100 ug/mL) on the transition metal [Fe2+] (100 uM) ion mediated autoxidation.; procedure, shortened: as §3
[45] = Effect of transition metal ion [Fe2+] (200 uM) on the initial rate of oxygen consumption during the autooxidation; procedure, shortened: as §1
[46] = Influence of tyrosinase enzyme (4.5 units/mL) on the initial rate of oxygen consumption at a pH of 7.4.; conditions: pH 7.4; procedure, shortened: as §4
[47] = Effect of transition metal ion Mn2+ (10 uM) on the initial rate of oxygen consumption during the autooxidation; procedure, shortened: as §1

NCCc1c[nH]c2c(O)cc(O)cc12
Rate of O2 consumption [1]: 252 nM/min | Rate of O2 consumption [2]: 39.2 nM/min | Rate of O2 consumption [3]: 102 nM/min | Rate of O2 consumption [4]: 54.5 nM/min | Rate of O2 consumption [5]: 645 nM/min | Rate of O2 consumption [6]: 39.6 nM/min | Rate of O2 consumption [7]: 2367 nM/min | Rate of O2 consumption [8]: 68 nM/min | Rate of O2 consumption [9]: 70 nM/min | Rate of O2 consumption [10]: 34.1 nM/min | Rate of O2 consumption [11]: 24 nM/min | Rate of O2 consumption [12]: 240 nM/min | Rate of O2 consumption [13]: 453 nM/min | Rate of O2 consumption [14]: 51.3 nM/min | Rate of O2 consumption [15]: 304 nM/min | Rate of O2 consumption [16]: 32.1 nM/min | Rate of O2 consumption [17]: 1524 nM/min | Rate of O2 consumption [18]: 1490 nM/min | Rate of O2 consumption [19]: 483 nM/min | Rate of O2 consumption [20]: 86 nM/min | Rate of O2 consumption [21]: 97 nM/min | Rate of O2 consumption [22]: 24.2 nM/min | Rate of O2 consumption [23]: 129 nM/min | Rate of O2 consumption [24]: 36.7 nM/min | Rate of O2 consumption [25]: 79 nM/min | Rate of O2 consumption [26]: 58 nM/min | Rate of O2 consumption [27]: 192 nM/min | Rate of O2 consumption [28]: 81.2 nM/min | Rate of O2 consumption [29]: 2244 nM/min | Rate of O2 consumption [30]: 51 nM/min | Rate of O2 consumption [31]: 87 nM/min | Rate of O2 consumption [32]: 45.6 nM/min | Rate of O2 consumption [33]: 126 nM/min | Rate of O2 consumption [34]: 125 nM/min | Rate of O2 consumption [35]: 712 nM/min | Rate of O2 consumption [36]: 628 nM/min | Rate of O2 consumption [37]: 48.5 nM/min | Rate of O2 consumption [38]: 1583 nM/min | Rate of O2 consumption [39]: 638 nM/min | Rate of O2 consumption [40]: 71.4 nM/min | Rate of O2 consumption [41]: 89 nM/min | Rate of O2 consumption [42]: 50 nM/min | Rate of O2 consumption [43]: 23.6 nM/min | Rate of O2 consumption [44]: 328 nM/min | Rate of O2 consumption [45]: 801 nM/min | Rate of O2 consumption [46]: 85 nM/min | Rate of O2 consumption [47]: 61 nM/min
